In data set [1] the test system is Cerebral cortex neuron. The data set is described as follows: Neuroprotective activity against H2O2-induced oxidative stress in E15 stage mouse primary cortical neurons at 10 uM incubated for 48 hrs prior to H2O2-treatment measured after 24 hrs by TUNEL/DAPI staining-based microscopic analysis. It is filed as functional, cell-based. Put shortly:
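Cortical cultures pretreated 48 h with compound or vehicle, then 35 μM H2O2 for 24 h; fragmented DNA detected by TUNEL staining, nuclei counterstained with DAPI, imaged by photomicroscopy.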

Data set [2] has as its system Cerebral cortex neuron. The data set is described as follows: Neuroprotective activity against H2O2-induced toxicity in E15 stage mouse primary cortical neurons at 10 uM incubated for 48 hrs prior to H2O2-treatment measured after 24 hrs by MTS assay. It is filed as functional, cell-based. The procedure, abridged: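 Cortical cultures pretreated 48 h with compound or vehicle, then exposed to increasing H2O2 concentrations for 24 h; viability by soluble MTS assay. n = 4 compound, n = 8 vehicle; one-way ANOVA with Newman-Keuls.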
In general terms: Tetrazolium dyes change colour on reduction, which living cells bring about.

The target in data set [3] is T1, Nuclear factor erythroid 2-related factor 2 (Mus musculus) (UniProt Q60795).
T1 sequence (whole entry): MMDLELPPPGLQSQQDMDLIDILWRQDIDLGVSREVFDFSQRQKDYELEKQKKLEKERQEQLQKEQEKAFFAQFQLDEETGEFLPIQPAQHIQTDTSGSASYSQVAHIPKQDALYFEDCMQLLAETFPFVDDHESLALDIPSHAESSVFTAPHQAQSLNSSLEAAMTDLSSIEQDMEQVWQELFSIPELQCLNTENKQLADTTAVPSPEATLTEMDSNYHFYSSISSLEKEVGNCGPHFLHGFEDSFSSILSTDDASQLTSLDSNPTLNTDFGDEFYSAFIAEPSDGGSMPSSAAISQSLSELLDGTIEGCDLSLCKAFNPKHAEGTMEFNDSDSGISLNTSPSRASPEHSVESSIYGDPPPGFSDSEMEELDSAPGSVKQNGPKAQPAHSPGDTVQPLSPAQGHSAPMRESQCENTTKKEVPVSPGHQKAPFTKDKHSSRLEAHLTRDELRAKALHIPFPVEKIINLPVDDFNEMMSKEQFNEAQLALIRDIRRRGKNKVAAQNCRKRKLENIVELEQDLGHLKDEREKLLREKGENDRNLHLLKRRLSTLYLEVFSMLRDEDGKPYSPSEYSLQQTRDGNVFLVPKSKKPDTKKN
In words: Induction of Nrf2/ARE-mediated GCLC gene expression in E15 stage mouse primary cortical neurons at 10 uM after 24 hrs by qPCR analysis. It is filed as cell-based. The settings on record: Cerebral cortex neuron. Put shortly: (§1)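 E15 ARE-hPAP mouse mixed cortical cultures treated 24 h with compound or vehicle; total RNA harvested for quantitative PCR, normalised to GAPDH, fold change vs vehicle; n = 8 treated, n = 4 vehicle.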

Data set [4] concerns the target T1, Nuclear factor erythroid 2-related factor 2 (Mus musculus). In words: Induction of Nrf2/ARE-mediated NQO1 gene expression in E15 stage mouse primary cortical neurons at 10 uM after 24 hrs by qPCR analysis. It is filed as cell-based. The settings on record: Cerebral cortex neuron. The procedure, abridged: as §1
(In qPCR the cycle at which signal appears reflects the starting amount.)

The nature of data set [5]: Cytotoxicity against E15 stage mouse primary cortical neurons at 50 uM by MTS assay. It is filed as cell-based. As to conditions: cerebral cortex neuron. Put shortly:
(§2)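 Mixed cortical cultures from E15 ARE-hPAP mice, 6 days in vitro (5% O2), exposed 48 h to compound in DMSO (0.1% final). Viability read by soluble MTS assay, normalised to vehicle as percent; mean ± SEM, n = 5, one-way ANOVA with Newman-Keuls.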

Data set [6] is described as follows: Cytotoxicity against E15 stage mouse primary cortical neurons at 25 uM by MTS assay. It is filed as cell-based. As to conditions: cerebral cortex neuron. The procedure, abridged: as §2
In data set [7] the target is T1, Nuclear factor erythroid 2-related factor 2 (Mus musculus). In words: Activation of Nrf2/ARE in E15 stage mouse primary cortical neurons at 50 uM after 48 hrs by human placental alkaline phosphatase reporter gene. It is filed as cell-based. The settings on record: Cerebral cortex neuron. The procedure, abridged: (§3)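 Mixed cortical cultures (~40% astrocytes/60% neurons) from E15 ARE-hPAP reporter mice, hPAP driven by 51 bp rat NQO1 ARE promoter segment; 6 days in vitro, then compound in DMSO (0.1% final) for 48 h. Lysis in TMNC, endogenous phosphatase heat-inactivated in 200 mM DEA at 65 °C; CSPD chemiluminescence, hPAP-negative baseline subtracted; fold over vehicle, n = 5.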

Data set [8] has the same target. The data set is described as follows: Activation of Nrf2/ARE in E15 stage mouse primary cortical neurons after 48 hrs by human placental alkaline phosphatase reporter gene assay. It is filed as cell-based. The settings on record: Cerebral cortex neuron. The procedure, abridged: as §3
On the technique in general: A reporter such as luciferase makes a cellular process visible.

For data set [9] the target is unchanged. The data set is described as follows: Activation of Nrf2/ARE in E15 stage mouse primary cortical neurons at 25 uM after 48 hrs by human placental alkaline phosphatase reporter gene assay relative to control. It is filed as cell-based. The settings on record: Cerebral cortex neuron. Put shortly: as §3
For data set [10] the target is unchanged. The data set is described as follows: Activation of Nrf2/ARE in E15 stage mouse primary cortical neurons at 6.25 to 50 uM after 48 hrs by human placental alkaline phosphatase reporter gene assay. As to conditions: Cerebral cortex neuron. It is filed as cell-based. The procedure, abridged: as §3
Data set [11] deals with Cerebral cortex neuron. In words: Neuroprotective activity against H2O2-induced oxidative stress in E15 stage mouse primary cortical neurons at 20 uM incubated for 48 hrs prior to H2O2-treatment measured after 24 hrs by TUNEL/DAPI staining-based microscopic analysis. It is filed as functional, cell-based. Put shortly:
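Mixed cortical cultures (~40% astrocytes, 60% neurons) from E15 ARE-hPAP reporter mouse pups were pretreated with compound or vehicle for 48 h. They were then exposed to 35 μM H2O2 for a further 24 h. Fragmented DNA was stained by TUNEL and nuclei by DAPI, and both were imaged by photomicroscopy.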

For data set [12], the system named is Cerebral cortex neuron. In words: Neuroprotective activity against H2O2-induced toxicity in E15 stage mouse primary cortical neurons at 20 uM incubated for 48 hrs prior to H2O2-treatment measured after 24 hrs by MTS assay. It is filed as functional, cell-based. Put shortly: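 Mixed cortical cultures (~40% astrocytes, 60% neurons) from E15 ARE-hPAP reporter mouse pups were pretreated with compound or vehicle for 48 h. They were then challenged with increasing H2O2 concentrations for 24 h. Viability was read by soluble MTS assay. Mean ± SEM, n = 4 compound, n = 8 vehicle. One-way ANOVA with Newman-Keuls.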

For data set [13], the target named is T1, Nuclear factor erythroid 2-related factor 2 (Mus musculus). In words: Induction of Nrf2/ARE-mediated GCLM gene expression in E15 stage mouse primary cortical neurons at 20 uM after 24 hrs by qPCR analysis. It is filed as cell-based. As to conditions: Cerebral cortex neuron. The procedure, abridged:
(§4)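 Mixed cortical cultures (~40% astrocytes, 60% neurons) from E15 ARE-hPAP reporter mouse pups, grown in Neurobasal/B27 medium at 37 °C under 5% O2, 5% CO2. Treated with compound or vehicle for 24 h. Total RNA used for quantitative PCR, normalised to GAPDH and expressed as fold change relative to vehicle. Mean ± SEM, n = 8 treated, n = 4 vehicle. One-way ANOVA with Newman-Keuls.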

Data set [14] has the same target. In words: Induction of Nrf2/ARE-mediated GCLC gene expression in E15 stage mouse primary cortical neurons at 20 uM after 24 hrs by qPCR analysis. It is filed as cell-based. As to conditions: Cerebral cortex neuron. Put shortly: as §4
Data set [15] has the same target. The data set is described as follows: Induction of Nrf2/ARE-mediated NQO1 gene expression in E15 stage mouse primary cortical neurons at 20 uM after 24 hrs by qPCR analysis. It is filed as cell-based. The settings on record: Cerebral cortex neuron. The procedure, abridged:
as §4

Active and inactive are the calls of the source. The rule behind the calls is not given here.

`CC(C)c1cc2c(c(O)c1O)[C@@]1(C=O)CCCC(C)(C)[C@@H]1CC2` [CARNOSALDEHYDE]: the result (in the data set on Cerebral cortex neuron [1]; in the data set with Cerebral cortex neuron [2]; in data set [3]; in [4]) was Active. The Activity entry was “Toxic” in data set [5], “Toxic” in data set [6] and “Dose-dependent effect” in [8]. The outcome in data set [7] was inactive. The fold change (FC) in data set [9] stood at 50.
Take `CC(C)c1cc2c(c(O)c1O)[C@@]13CCCC(C)(C)[C@@H]1[C@H](OC3=O)[C@@H]2O`: the result in data set [10] was Active. Besides, the Activity entry in [8] is “Dose-dependent effect”.
As for `COc1c(C(C)C)cc2c(c1O)[C@@]1(C(=O)O)CCCC(C)(C)[C@@H]1CC2`, the outcome in [10] was inactive.
Regarding `CC(C)(C)c1cc(O)ccc1O`, in [10], the outcome was Active.
Consider `CC(C)c1cc2c(c(O)c1O)[C@@]1(C(=O)O)CCCC(C)(C)[C@@H]1CC2` [CARNOSIC ACID], for which the Activity entry in data set [5] is “Toxic”; in data set [8], “Dose-dependent effect”. Besides, the outcome in data set [10] was Active.
As to `CC(C)c1cc2c(c(O)c1O)C1=C(CC2)C(C)(C)CCC1=O`, the outcome in data set [10] was Active. For the same molecule, in [8], the Activity entry is “Dose-dependent effect”.
On to `CC(C)c1cc2c(c(O)c1O)[C@@]13CCCC(C)(C)[C@@H]1C[C@@H]2OC3=O` [CARNOSOL], for which the result (in the data set on Cerebral cortex neuron [11]; in the data set with Cerebral cortex neuron [12]; in data set [13]; in data set [14]; in data set [15]) was Active. Further, the Activity entry in data set [5] was “Toxic”; in data set [8], “Dose-dependent effect”. Besides, in data set [7], the result was inactive. The molecule also returned a fold change (FC) in data set [9] of 50.
Turning to `CC(C)c1cc2c(c(O)c1O)[C@@]13CCCC(C)(C)[C@@H]1[C@H](OC3=O)[C@H]2O`, the result in data set [10] was Active. In [8], the Activity result was “Dose-dependent effect”.

Source of the values: ChEMBL document CHEMBL2375217, “Structure activity relationship of phenolic diterpenes from Salvia officinalis as activators of the nuclear factor E2-related factor 2 pathway” (Bioorg Med Chem, 2013).
